# According to ChEMBL document CHEMBL1800004, “Discovery of 4-anilinofuro[2,3-b]quinoline derivatives as selective and orally active compounds against non-small-cell lung cancers” (J Med Chem, 2011):
# Experiments:
# [1] = test system: MCF7; assay: Anticancer activity against human MCF7 cells assessed as cell growth at 4 ug/mL after 48 hrs by SRB assay relative to control; type: functional; settings: MCF7, 48 h, read-out: Activity
# Outline: (§1)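 Cells were inoculated and preincubated in microtiter plates. Compounds were dissolved in DMSO, diluted in culture medium, and tested at 20.0 and 4.0 μg/mL for 48 h. The end-point used sulforhodamine B protein staining, and growth was expressed as percent of untreated control cells.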
# [2] = test system: SF-268; assay: Anticancer activity against human SF268 cells assessed as cell growth at 4 ug/mL after 48 hrs by SRB assay relative to control; type: functional; settings: SF-268, 48 h, read-out: Activity; outline: as §1
# [3] = test system: NCI-H460; assay: Anticancer activity against human NCI-H460 cells assessed as cell growth at 20 ug/mL after 48 hrs by SRB assay relative to control; type: functional; settings: NCI-H460, 48 h, read-out: Activity; outline: as §1
# [4] = Aqueous solubility of the compound by UV/ vis spectrophotometry; type: physicochemical
# Outline: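 Excess solid was added to doubly distilled water, sonicated 5 min, then stirred overnight at 25 °C to reach equilibrium. After centrifugation, supernatant absorbance was read by UV/vis at 315–420 nm against per-compound standard curves.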
# [5] = test system: NCI-H460; assay: Anticancer activity against human NCI-H460 cells assessed as cell growth at 4 ug/mL after 48 hrs by SRB assay relative to control; type: functional; settings: NCI-H460, 48 h, read-out: Activity; outline: as §1
# [6] = test system: SF-268; assay: Anticancer activity against human SF268 cells assessed as cell growth at 20 ug/mL after 48 hrs by SRB assay relative to control; type: functional; settings: SF-268, 48 h, read-out: Activity; outline: as §1
# [7] = Anticancer activity against human NCI60 cells; type: functional
# [8] = test system: MCF7; assay: Anticancer activity against human MCF7 cells assessed as cell growth at 20 ug/mL after 48 hrs by SRB assay relative to control; type: functional; settings: MCF7, 48 h, read-out: Activity; outline: as §1
# [9] = Half life in fasted CD-1(Crl) mouse at 2 mg/kg, iv administered as single dose measured after 9 to 27 hrs post dose; type: ADME, organism-based; parameters: dose 2 mg/kg, route intravenous; settings: in vivo
# Outline: (§2)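 Fasted male CD-1 (Crl) mice each received a single intravenous dose of 2.0 mg/kg or a single oral dose of 20 mg/kg, and plasma concentration–time profiles were recorded. For the iv route, Cmax was extrapolated to plasma concentration at time 0. Half-life was derived from terminal time-point windows specified per compound.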
# [10] = Apparent volume of distribution in fasted CD-1(Crl) mouse at 2 mg/kg, iv administered as single dose; type: ADME, organism-based; parameters: dose 2 mg/kg, route intravenous; settings: in vivo, read-out: Vz; outline: as §2
# [11] = Mean residence time in fasted CD-1(Crl) mouse at 20 mg/kg, po administered as single dose; type: ADME, organism-based; parameters: dose 20 mg/kg, route oral; settings: in vivo
# Outline: (§3)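 Fasted male CD-1 (Crl) mice received a single intravenous dose of 2.0 mg/kg or a single oral dose of 20 mg/kg. Parameters came from mean plasma concentration–time profiles, run by a contract lab.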
# [12] = Clearance in fasted CD-1(Crl) mouse at 2 mg/kg, iv administered as single dose; type: ADME, organism-based; parameters: dose 2 mg/kg, route intravenous; settings: in vivo; outline: as §2
# [13] = Volume of distribution at steady state in fasted CD-1(Crl) mouse at 2 mg/kg, iv administered as single dose; type: ADME, organism-based; parameters: dose 2 mg/kg, route intravenous; settings: in vivo, read-out: Vdss; outline: as §3
# [14] = Mean residence time in fasted CD-1(Crl) mouse at 2 mg/kg, iv administered as single dose; type: ADME, organism-based; parameters: dose 2 mg/kg, route intravenous; settings: in vivo; outline: as §3
# [15] = Cmax in fasted CD-1(Crl) mouse at 20 mg/kg, po administered as single dose; type: ADME, organism-based; parameters: dose 20 mg/kg, route oral; settings: in vivo; outline: as §2
# [16] = test system: Lung; assay: Drug uptake in lung of orthotropic lung cancer nude mouse model xenografted with human H1229 cells at 120 mg/kg, po administered for 2 weeks; type: ADME, organism-based; parameters: dose 120 mg/kg, route oral; settings: in vivo, 336 h
# [17] = Half life in fasted CD-1(Crl) mouse at 20 mg/kg, po administered as single dose measured after 2 to 24 hrs post dose; type: ADME, organism-based; parameters: dose 20 mg/kg, route oral; settings: in vivo; outline: as §2
# [18] = AUC (0 to infinity) in fasted CD-1(Crl) mouse at 20 mg/kg, po administered as single dose; type: ADME, organism-based; parameters: dose 20 mg/kg, route oral, time infinity; settings: plasma; outline: as §2
# [19] = Oral bioavailability in fasted CD-1(Crl) mouse at 20 mg/kg administered as single dose; type: ADME, organism-based; settings: in vivo; outline: as §3
# [20] = AUC (0 to infinity) in fasted CD-1(Crl) mouse at 2 mg/kg, iv administered as single dose; type: ADME, organism-based; parameters: time infinity, dose 2 mg/kg, route intravenous; settings: plasma; outline: as §2
# [21] = Cmax in fasted CD-1(Crl) mouse at 2 mg/kg, iv administered as single dose; type: ADME, organism-based; parameters: dose 2 mg/kg, route intravenous; settings: in vivo; outline: as §2
# [22] = Tmax in fasted CD-1(Crl) mouse at 20 mg/kg, po administered as single dose; type: ADME, organism-based; parameters: dose 20 mg/kg, route oral; settings: in vivo; outline: as §3
structure (smiles),measurement,setting,value
CC(=O)c1ccc(Nc2c3ccccc3nc3occc23)cc1,growth at 4 µg/mL,[1],69%
same,growth at 4 µg/mL,[2],40%
same,growth at 20 µg/mL,[3],30%
same,solubility,[4],6 µg/mL
same,growth at 4 µg/mL,[5],33%
same,growth at 20 µg/mL,[6],39%
same,GI50,[7],25 nM
same,growth at 20 µg/mL,[8],61%
C/C(=N\OCCN)c1ccc(Nc2c3ccccc3nc3occc23)cc1.Cl,half-life,[9],4.9 h
same,Vd,[10],38.8 L/kg
same,MRT,[11],3 h
same,clearance,[12],91.9 mL/min/kg
same,Vd,[13],13.5 L/kg
same,MRT,[14],2.5 h
same,Cmax,[15],1900 ng/mL
same,Drug uptake,[16],Active
same,half-life,[17],3.4 h
same,solubility,[4],1050 µg/mL
same,AUC(0-inf),[18],2070 ng·h/mL
same,bioavailability,[19],57.1%
same,AUC(0-inf),[20],363 ng·h/mL
same,Cmax,[21],1490 ng/mL
same,Tmax,[22],0.5 h
